Measured values: ChEMBL document CHEMBL4184225, “Discovery of selective 2,4-diaminoquinazoline toll-like receptor 7 (TLR 7) agonists” (Bioorg Med Chem Lett, 2018)

Columns and labels:
[1] = molecular target: T1, Toll-like receptor 7 (Homo sapiens) (UniProt Q9NYK1); experiment: Agonist activity at human TLR7 expressed in HEK293 cells assessed as induction of receptor activation incubated for 6 hrs by NF-kappaB-luciferase reporter gene assay; assay type: cell-based
T1 sequence (whole entry): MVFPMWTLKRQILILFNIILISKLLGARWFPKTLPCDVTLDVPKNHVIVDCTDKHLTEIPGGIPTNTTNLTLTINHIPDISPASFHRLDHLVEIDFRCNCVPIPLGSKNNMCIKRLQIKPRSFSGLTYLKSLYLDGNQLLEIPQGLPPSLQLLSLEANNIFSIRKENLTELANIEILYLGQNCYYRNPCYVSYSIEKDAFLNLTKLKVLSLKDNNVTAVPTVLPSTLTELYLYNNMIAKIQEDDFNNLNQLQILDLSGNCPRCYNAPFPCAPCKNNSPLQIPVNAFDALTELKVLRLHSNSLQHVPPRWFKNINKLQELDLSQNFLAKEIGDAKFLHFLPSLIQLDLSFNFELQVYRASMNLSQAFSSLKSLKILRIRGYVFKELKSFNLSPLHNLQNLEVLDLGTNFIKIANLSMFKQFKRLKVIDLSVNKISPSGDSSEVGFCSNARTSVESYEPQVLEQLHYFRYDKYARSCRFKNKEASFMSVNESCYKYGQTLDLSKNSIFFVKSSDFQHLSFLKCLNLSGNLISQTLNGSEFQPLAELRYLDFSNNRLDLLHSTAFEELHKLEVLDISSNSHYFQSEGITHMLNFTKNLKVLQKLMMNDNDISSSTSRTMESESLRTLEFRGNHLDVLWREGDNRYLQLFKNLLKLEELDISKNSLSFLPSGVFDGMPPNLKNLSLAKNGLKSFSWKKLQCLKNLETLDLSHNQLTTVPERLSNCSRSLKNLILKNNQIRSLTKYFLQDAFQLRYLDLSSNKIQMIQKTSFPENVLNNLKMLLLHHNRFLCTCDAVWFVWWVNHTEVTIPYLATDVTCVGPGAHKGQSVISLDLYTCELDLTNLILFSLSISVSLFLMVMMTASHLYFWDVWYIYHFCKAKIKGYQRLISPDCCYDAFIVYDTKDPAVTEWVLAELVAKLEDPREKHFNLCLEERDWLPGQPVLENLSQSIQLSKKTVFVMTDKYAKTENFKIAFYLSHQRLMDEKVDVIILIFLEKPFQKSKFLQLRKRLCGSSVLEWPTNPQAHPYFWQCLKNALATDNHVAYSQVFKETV
Summary of the method: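 HEK293 cells transiently transfected overnight with CMV-TLR7 (wild type or dLRR2 mutant) plus NFκB-luc plasmids. Seeded at 1.67 x 10^5 cells/mL onto compound in 4% DMSO (stock), 6 h at 37°C, 5% CO2, luciferase readout. Quadruplicate dose-response. LEC is the concentration giving an effect at least two-fold above assay SD. Values averaged over independent experiments where repeated.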

Toll-like receptor 8 = molecular target: T2, Toll-like receptor 8 (Homo sapiens, UniProt Q9NR97); experiment: Agonist activity at human TLR8 expressed in HEK293 cells assessed as induction of receptor activation incubated for 6 hrs by NF-kappaB-luciferase reporter gene assay; assay type: cell-based; details: hek293, 6 h
T2 sequence (Q9NR97 whole entry): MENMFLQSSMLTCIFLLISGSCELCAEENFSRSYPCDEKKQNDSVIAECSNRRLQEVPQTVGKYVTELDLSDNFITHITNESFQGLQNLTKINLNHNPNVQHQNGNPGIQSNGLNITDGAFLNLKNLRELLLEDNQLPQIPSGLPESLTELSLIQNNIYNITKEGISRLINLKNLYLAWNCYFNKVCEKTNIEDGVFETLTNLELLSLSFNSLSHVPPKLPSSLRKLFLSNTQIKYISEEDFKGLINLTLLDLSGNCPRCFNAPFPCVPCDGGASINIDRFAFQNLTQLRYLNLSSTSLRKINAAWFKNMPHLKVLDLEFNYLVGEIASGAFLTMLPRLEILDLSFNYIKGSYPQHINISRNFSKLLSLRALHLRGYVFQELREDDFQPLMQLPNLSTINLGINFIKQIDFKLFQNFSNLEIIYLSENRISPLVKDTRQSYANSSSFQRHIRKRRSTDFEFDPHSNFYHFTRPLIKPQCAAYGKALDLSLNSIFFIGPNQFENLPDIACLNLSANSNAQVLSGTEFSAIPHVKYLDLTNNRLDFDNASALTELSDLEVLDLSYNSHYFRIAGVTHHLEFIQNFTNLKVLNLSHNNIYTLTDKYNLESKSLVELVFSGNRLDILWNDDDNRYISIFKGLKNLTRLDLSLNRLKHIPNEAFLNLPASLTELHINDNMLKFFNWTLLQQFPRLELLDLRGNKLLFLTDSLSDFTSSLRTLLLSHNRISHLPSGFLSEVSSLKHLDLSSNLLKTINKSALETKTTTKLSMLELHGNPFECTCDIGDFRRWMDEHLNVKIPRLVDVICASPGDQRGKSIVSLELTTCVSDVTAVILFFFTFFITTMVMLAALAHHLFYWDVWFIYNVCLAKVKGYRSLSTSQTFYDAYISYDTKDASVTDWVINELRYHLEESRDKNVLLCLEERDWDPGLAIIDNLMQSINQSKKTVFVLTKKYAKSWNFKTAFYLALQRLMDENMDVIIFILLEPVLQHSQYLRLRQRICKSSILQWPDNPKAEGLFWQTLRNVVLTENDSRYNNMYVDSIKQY
Summary of the method: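 HEK293 cells transiently transfected overnight at 37°C with CMV-TLR8 plasmid (wild type or dLRR2 mutant) plus NFκB-luc reporter, then exposed to compound for 6 h at 37°C, 5% CO₂. Luciferase read-out. Quadruplicate dose-response. LEC is the concentration giving an effect at least two-fold above the assay SD, averaged over two or more independent experiments.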

[2] = molecular target: T1, Toll-like receptor 7 (Homo sapiens); experiment: Agonist activity at TLR7 in human PBMC assessed as suppression of HCV replicon replication in human HuH7 luc/neo cells harboring RNA encoding bicistronic expression construct comprising wild type HCV type 1b NS3-NS5B regions exposed to conditioned media from compound treated PBMCs by luciferase reporter gene assay; assay type: cell-based
Summary of the method: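 PBMCs from buffy coats of at least two donors (Ficoll), in RPMI with 10% human AB serum, 2 x 10^5 cells/well, incubated overnight with compound. Supernatant transferred onto Huh7-luc/neo replicon cells plated the day before (2.2 x 10^3/well). Luciferase read after 24 h. EC50 is the concentration applied to PBMCs giving 50% luciferase reduction. Recombinant IFN-α2a standard.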

[3] = Cytotoxic activity against HEK293 cells assessed as reduction in cell viability incubated for 6 hrs; assay type: cell-based; details: human
Summary of the method: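 HEK293 cells transfected with the CMV-TLR7 construct alone, treated with a compound dilution series for 6 h at 37°C, 5% CO₂. Viability read by ATP luminescence. Reported as CC50.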

[4] = Metabolic stability in mouse liver microsomes assessed as drug metabolism after 15 mins at 1 uM; assay type: ADME, microsome; details: read-out: Drug metabolism
Summary of the method: (§1)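 Compound at 1µM incubated with liver microsomes of the stated species. Percent of compound metabolized after 15 min.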

[5] = Metabolic stability in human liver microsomes assessed as drug metabolism after 15 mins at 1 uM; assay type: ADME, microsome; details: read-out: Drug metabolism; summary of the method: as §1

Compound	MEC [1] [µM]	MEC (Toll-like receptor 8) [µM]	MEC [2] [µM]	CC50 at 6 h [3] [µM]	metabolised at 0.25 h, 1 µM [4] [%]	metabolised at 0.25 h, 1 µM [5] [%]
CCCCNc1nc(N)nc2cccc(C(=O)N[C@@H](C)c3cccc(OC)c3)c12	0.37	> 25	0.5	> 25	96	97
CCCCNc1nc(N)nc2cccc(CCc3ccccc3)c12	0.13	0.47	0.27	> 25	97	24
CCCCNc1nc(N)nc2cccc(C(=O)N[C@@H](C)c3ccccc3OC)c12	0.28	> 25	0.14	> 25	99	99
CCCCNc1nc(N)nc2cc(OC)c(OC)cc12	10	1.1	2.05	> 18		
CCCCNc1nc(N)nc2cccc(C)c12	0.5	0.3	0.32	> 25	100	96
CCCCNc1nc(N)nc2cc(CN(C)C)ccc12	0.2	0.04	0.04	> 18		
CCCNc1nc(N)nc2ccccc12	1.07	0.93	0.67	> 25		
CCCCNc1nc(N)nc2cccc(OCCOC)c12	0.1	0.2	0.12	> 25	98	59
CCCCNc1nc(N)nc2cc(OC)ccc12	0.9	0.3	0.15	> 18		
CCCCNc1nc(N)nc2cc(C(=O)N(C)C)ccc12	0.1	0.5	0.06	> 18		
CCCCNc1nc(N)nc2cccc(OC)c12	0.4	0.1	0.1	> 25	100	98
CCCCCNc1nc(N)nc2ccccc12	0.06	0.1	0.04	> 25		
CC(C)CCNc1nc(N)nc2ccccc12	> 25	2.11	1.5	> 25		
CCNc1nc(N)nc2ccccc12	3.07	0.77	2.27	> 25		
CCCCNc1nc(N)nc2ccc(OC)cc12	5.6	1.8	2.44	> 18		
COCCCNc1nc(N)nc2ccccc12	0.46	0.01	0.04	> 25		
CCCCNc1nc(N)nc2ccc(CO)cc12	0.9	0.2	0.14	> 18		

Compound	MEC [1] [µM]	MEC (Toll-like receptor 8) [µM]	MEC [2] [µM]	CC50 at 6 h [3] [µM]	metabolised at 0.25 h, 1 µM [4] [%]	metabolised at 0.25 h, 1 µM [5] [%]
CCCCNc1nc(N)nc2ccc(CCc3ccccn3)cc12	0.1	0.3	0.04	> 18		
CCCCNc1nc(N)nc2ccc(C#N)cc12	> 25	7.1	13.2	> 18		
CCCCNc1nc(N)nc2cc(F)c(F)cc12	1.8	0.1	0.26	> 18		
CCCCNc1nc(N)nc2ccc(CCc3ccc(N(C)C)cc3)cc12	0.2	0.5	0.15	> 18		
CCCCNc1nc(N)nc2ccc(F)cc12	0.3	0.1	0.11	> 18		
CCCCNc1nc(N)nc2ccc(C(C)=O)cc12	6.1	1.9	2.39	> 18		
CCCCNc1nc(N)nc2cccc(CC3CCCC3)c12	0.12	> 25	0.09	> 25		
CCCCNc1nc(N)nc2cccc(Cl)c12	1		0.17	> 25	88	99
CCCCNc1nc(N)nc2ccc(C(C)O)cc12 (stereo not given)	12	5.8	8.49	> 18		
CCCCNc1nc(N)nc2c(F)cccc12	0.2	0.3	0.07	> 18		
CCCCNc1nc(N)nc2cc(C(N)=O)ccc12	0.4	2	0.15	> 18		
CNc1nc(N)nc2ccccc12	18.7	6.87	8.88	> 25		
CCCCNc1nc(N)nc2cc(CO)ccc12	0.1	0.1	0.05	> 18		
CCCC(C)Nc1nc(N)nc2ccccc12 (stereo not given)	0.71	0.17	0.1	> 25		
CCCCNc1nc(N)nc2cccc(C(=O)N(C)C(C)C)c12	5.62	> 25	1.92	> 25		
CCCCNc1nc(N)ncc1OCC	4.7	1.1	1.43	> 25		
